Reference: ChEMBL document CHEMBL3525963, “Tissue distribution and elimination of [14C]apixaban in rats” (Drug Metab Dispos, 2011)

Legend:
Conditions in all cases: in vivo
Adrenal gland [1] = experiment: Biodistribution in pregnant Sprague-Dawley rat adrenal gland at 5 mg/kg, po administered as single dose measured after 4 hrs; type: ADME, organism-based; parameters: dose 5 mg/kg, dosed compound name [14C]-apixaban, route oral
Summary of the method: (§1)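 Fasted pregnant SD rats (n=6, 270-319 g) each received one oral gavage dose of [14C]apixaban, 5 mg/kg (100 μCi/kg), in 0.5% Tween 80/Labrafil. One rat was killed at each of 0.5, 1, 4, 8, 24 and 48 h. Carcasses were frozen in hexane/dry ice, cut into 40 µm sagittal sections, exposed to phosphor plates and quantified against [14C]glucose standards as µg eq/g. LLOQ was 0.037 µg eq/g.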

Muscle tissue [2] = experiment: Biodistribution in pregnant Sprague-Dawley rat muscle at 5 mg/kg, po administered as single dose measured after 0.5 hrs; type: ADME, organism-based; parameters: dose 5 mg/kg, dosed compound name [14C]-apixaban, route oral
Rattus norvegicus [3] = experiment: Biodistribution in fetal blood of pregnant Sprague-Dawley rat at 5 mg/kg, po administered as single dose measured after 0.5 hrs; type: ADME, organism-based; parameters: dose 5 mg/kg, dosed compound name [14C]-apixaban, route oral
Summary of the method: (§2)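 Pregnant rats, 270-319 g and fasted overnight, received [14C]apixaban by oral gavage at 100 μCi/kg in 0.5% Tween 80/Labrafil. One dam per time point was euthanized and frozen in hexane/dry ice. Fetal tissue radioactivity was measured by QWBA on 40 µm sagittal sections calibrated with [14C]glucose standards. Values are in µg eq/g, with LLOQ 0.037 μg eq/g.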

Muscle tissue [4] = experiment: Biodistribution in male Sprague-Dawley rat muscle at 5 mg/kg, po administered as single dose measured after 1 hr; type: ADME, organism-based; parameters: dose 5 mg/kg, dosed compound name [14C]-apixaban, route oral
Summary of the method: (§3)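 [14C]apixaban (1.0 mg/mL, 20 μCi/mL) in 0.5% Tween 80 in Labrafil, given by oral gavage at 100 μCi/kg to male rats (225-252 g) fasted overnight through 4 h post-dose. One rat per time point. Carcasses frozen in hexane/dry ice and cut into 40 µm sagittal sections. QWBA read on phosphor plates against [14C]glucose standards, reported as µg eq/g. LLOQ 0.037 µg eq/g.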

[5] = Drug excretion in Sprague-Dawley rat feces at 30 mg/kg, po administered as single dose after 0 to 168 hrs
Rattus norvegicus [6] = experiment: Biodistribution in pregnant Sprague-Dawley rat brown fat at 5 mg/kg, po administered as single dose measured after 48 hrs; type: ADME, organism-based, Brown adipose tissue; parameters: dose 5 mg/kg, dosed compound name [14C]-apixaban, route oral; summary of the method: as §1
Rattus norvegicus [7] = experiment: Biodistribution in fetal blood of pregnant Sprague-Dawley rat at 5 mg/kg, po administered as single dose measured after 8 hrs; type: ADME, organism-based; parameters: dose 5 mg/kg, dosed compound name [14C]-apixaban, route oral; summary of the method: as §2
Adrenal gland [8] = experiment: Biodistribution in female Sprague-Dawley rat adrenal gland at 5 mg/kg, po administered as single dose measured after 72 hrs; type: ADME, organism-based; parameters: dose 5 mg/kg, dosed compound name [14C]-apixaban, route oral
Summary of the method: (§4)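 Quantitative whole-body autoradiography was run after a single 5 mg/kg (100 μCi/kg) oral gavage to fasted female or pregnant SD rats, one rat per time point. Carcasses were frozen in hexane/dry ice, and 40 µm sagittal sections were dried at −20°C for at least 48 h. Sections were exposed to a phosphor plate alongside [14C]glucose standards (0.001–6.5 µCi/g). Results are µg eq/g, with LLOQ 0.037 µg eq/g.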

Rattus norvegicus [9] = experiment: Biodistribution in male Sprague-Dawley rat salivary gland at 5 mg/kg, po administered as single dose measured after 24 hrs; type: ADME, organism-based; parameters: dose 5 mg/kg, dosed compound name [14C]-apixaban, route oral
Heart = experiment: Biodistribution in male Sprague-Dawley rat heart at 5 mg/kg, po administered as single dose measured after 24 hrs; type: ADME, organism-based; parameters: dose 5 mg/kg, dosed compound name [14C]-apixaban, route oral
Summary of the method: (§5)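 Fasted male SD rats (225-252 g) each received one oral gavage dose of [14C]apixaban, 5 mg/kg (100 μCi/kg), in 0.5% Tween 80/Labrafil vehicle. One rat was killed per time point, from 0.5 to 168 h. Frozen carcasses were cut into 40 µm sagittal whole-body sections and read by QWBA phosphor imaging against [14C]glucose calibrants. Results are in µg apixaban eq/g; BLQ <0.037 µg eq/g.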

Spleen = experiment: Biodistribution in pregnant Sprague-Dawley rat spleen at 5 mg/kg, po administered as single dose measured after 48 hrs; type: ADME, organism-based; parameters: dose 5 mg/kg, dosed compound name [14C]-apixaban, route oral
Summary of the method: (§6)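 Pregnant SD rats (270-319 g) were fasted overnight and given one oral gavage of 5 mg/kg (100 μCi/kg) in 0.5% Tween 80 in Labrafil. One rat was euthanized per time point (0.5, 1, 4, 8, 24, 48 h) and the carcass frozen. 40 µm sagittal sections were phosphor-imaged against [14C]glucose standards and results reported as µg eq/g; LLOQ 0.037 µg eq/g.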

Muscle tissue [10] = experiment: Biodistribution in male Sprague-Dawley rat muscle at 5 mg/kg, po administered as single dose measured after 4 hrs; type: ADME, organism-based; parameters: dose 5 mg/kg, dosed compound name [14C]-apixaban, route oral; summary of the method: as §3
Adrenal gland [11] = experiment: Biodistribution in male Sprague-Dawley rat adrenal gland at 5 mg/kg, po administered as single dose measured after 24 hrs; type: ADME, organism-based; parameters: dose 5 mg/kg, dosed compound name [14C]-apixaban, route oral; summary of the method: as §5
Rattus norvegicus [12] = experiment: Biodistribution in male Sprague-Dawley rat kidney cortex at 5 mg/kg, po administered as single dose measured after 0.5 hrs; type: ADME, organism-based; parameters: dose 5 mg/kg, dosed compound name [14C]-apixaban, route oral
Rattus norvegicus [13] = experiment: Biodistribution in female Sprague-Dawley rat bone marrow at 5 mg/kg, po administered as single dose measured after 24 hrs; type: ADME, organism-based; parameters: dose 5 mg/kg, dosed compound name [14C]-apixaban, route oral; summary of the method: as §4
Blood = experiment: AUC (0 to infinity) in male Sprague-Dawley rat blood at 5 mg/kg, po administered as single dose; type: ADME, organism-based; parameters: time infinity, dose 5 mg/kg, dosed compound name [14C]-apixaban, route oral
Rattus norvegicus [14] = experiment: Biodistribution in male Sprague-Dawley rat brown fat at 5 mg/kg, po administered as single dose measured after 72 hrs; type: ADME, organism-based, Brown adipose tissue; parameters: dose 5 mg/kg, dosed compound name [14C]-apixaban, route oral; summary of the method: as §5
Liver = experiment: Biodistribution in male Sprague-Dawley rat liver at 5 mg/kg, po administered as single dose measured after 0.5 hrs; type: ADME, organism-based; parameters: dose 5 mg/kg, dosed compound name [14C]-apixaban, route oral; summary of the method: as §3
Rattus norvegicus [15] = experiment: Biodistribution in female Sprague-Dawley rat salivary gland at 5 mg/kg, po administered as single dose measured after 4 hrs; type: ADME, organism-based; parameters: dose 5 mg/kg, dosed compound name [14C]-apixaban, route oral
Summary of the method: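 [14C]apixaban (20 μCi/mL in dosing solution) in 0.5% Tween 80 in Labrafil given by oral gavage to fasted female rats, 206-213 g, at 100 μCi/kg. One rat per time point was euthanized and snap-frozen. Sagittal 40 µm whole-body sections were read by QWBA phosphor imaging against [14C]glucose standards. Results are in µg eq apixaban/g, with LLOQ 0.037 μg eq/g.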

Rattus norvegicus [16] = experiment: Biodistribution in fetal brain of pregnant Sprague-Dawley rat at 5 mg/kg, po administered as single dose measured after 0.5 hrs; type: ADME, organism-based; parameters: dose 5 mg/kg, dosed compound name [14C]-apixaban, route oral
Summary of the method: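 Pregnant SD rats received a single oral gavage of [14C]apixaban at 5 mg/kg (100 μCi/kg; 1.0 mg/mL, 20 μCi/mL in 0.5% Tween 80/Labrafil) after fasting, one dam per time point. Frozen carcasses were cut into 40 µm sagittal sections and read by phosphor-imaging QWBA against [14C]glucose standards. Fetal tissue radioactivity is reported as µg eq/g, with LLOQ 0.037 µg eq/g.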

Rattus norvegicus [17] = experiment: Biodistribution in pregnant Sprague-Dawley rat placenta at 5 mg/kg, po administered as single dose measured after 48 hrs; type: ADME, organism-based; parameters: dose 5 mg/kg, dosed compound name [14C]-apixaban, route oral; summary of the method: as §6
Rattus norvegicus [18] = experiment: Biodistribution in pregnant Sprague-Dawley rat bone marrow at 5 mg/kg, po administered as single dose measured after 8 hrs; type: ADME, organism-based; parameters: dose 5 mg/kg, dosed compound name [14C]-apixaban, route oral
Brain = experiment: Biodistribution in pregnant Sprague-Dawley rat brain at 5 mg/kg, po administered as single dose measured after 24 hrs; type: ADME, organism-based; parameters: dose 5 mg/kg, dosed compound name [14C]-apixaban, route oral; summary of the method: as §1
Adrenal gland [19] = experiment: Biodistribution in female Sprague-Dawley rat adrenal gland at 5 mg/kg, po administered as single dose measured after 24 hrs; type: ADME, organism-based; parameters: dose 5 mg/kg, dosed compound name [14C]-apixaban, route oral; summary of the method: as §4
Thymus = experiment: Biodistribution in female Sprague-Dawley rat thymus at 5 mg/kg, po administered as single dose measured after 8 hrs; type: ADME, organism-based; parameters: dose 5 mg/kg, dosed compound name [14C]-apixaban, route oral; summary of the method: as §4

Radiolabel recovery (Adrenal gland [1]): 2.3 ugequiv/g | Radiolabel recovery (Muscle tissue [2]): 0.37 ugequiv/g | Radiolabel recovery (Rattus norvegicus [3]): 0.27 ugequiv/g | Radiolabel recovery (Muscle tissue [4]): 0.43 ugequiv/g | Radiolabel recovery [5]: 74% | Radiolabel recovery (Rattus norvegicus [6]): Not detected assumed BLQ | Radiolabel recovery (Rattus norvegicus [7]): 0.07 ugequiv/g | Radiolabel recovery (Adrenal gland [8]): Not detected assumed BLQ | Radiolabel recovery (Rattus norvegicus [9]): < 0.037 ugequiv/g | Radiolabel recovery (Heart): Not detected assumed BLQ | Radiolabel recovery (Spleen): Not detected assumed BLQ | Radiolabel recovery (Muscle tissue [10]): 0.27 ugequiv/g | Radiolabel recovery (Rattus norvegicus [12]): 0.81 ugequiv/g | Radiolabel recovery (Rattus norvegicus [13]): Not detected assumed BLQ | AUC (Blood): 4300 ngequiv.hr/g | Radiolabel recovery (Liver): 0.81 ugequiv/g | Radiolabel recovery (Rattus norvegicus [15]): 0.44 ugequiv/g | Radiolabel recovery (Rattus norvegicus [16]): < 0.037 ugequiv/g | Radiolabel recovery (Rattus norvegicus [17]): Not detected assumed BLQ | Radiolabel recovery (Rattus norvegicus [18]): 0.06 ugequiv/g | Radiolabel recovery (Brain): Not detected assumed BLQ | Radiolabel recovery (Adrenal gland [19]): Not detected assumed BLQ | Radiolabel recovery (Thymus): 0.09 ugequiv/g
SMILES: COc1ccc(-n2nc(C(N)=O)c3c2C(=O)N(c2ccc(N4CCCC[14C]4=O)cc2)CC3)cc1
Radiolabel recovery (Adrenal gland [11]): Not sampled as not visualised in autoradiograph | Radiolabel recovery (Rattus norvegicus [14]): Not sampled as not visualised in autoradiograph
